Reference: article PMC3082041 (Cancer Chemotherapy and Pharmacology, 2010)
Where two headings read alike, the source gives them in different places.

Key:
[1] = tested on: patients with advanced solid tumors; test: Phase I dose escalation, drug-related adverse events; type: in vivo, human (Japanese patients)
Method in brief: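 Open, non-randomised escalation in three-patient cohorts at 200, 400, 800 and 1,200 mg/m2 oral bid. Tablets taken >2 h after breakfast and supper for 28 consecutive days, with a single dose on day 1. Toxicity graded weekly by NCI-CTC v2.0. DLT: grade 3/4 non-haematologic or grade 4 haematologic toxicity. MTD: DLT in >33% within 4 weeks.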

[2] = Plasma pharmacokinetics of TSU-68; type: in vivo, human (Japanese patients); conditions: for AUC(0-t) / Cmax / half-life / Tmax: human, oral
[3] = tested on: advanced solid tumors; test: Antitumor effect; type: in vivo, human (Japanese patients)
Method in brief: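 Tumours measured before treatment and at 4 weeks, scored by Japan Society for Cancer Therapy (WHO-based) criteria. PR: ≥50% shrinkage held ≥4 weeks. NC: <50% shrinkage or ≤25% enlargement held ≥4 weeks. PD: ≥25% enlargement or new lesions. Tumour-type-related markers measured before therapy. Patients with progression were taken off study.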

[4] = tested on: Caucasian patients; conditions: cited from earlier work
[5] = tested on: liver cytochrome P450, CYP1A1/2; conditions: non-clinical studies; cited from earlier work
[6] = published clinical result; cited from earlier work
[7] = 200 mg/m^2 bid (N = 3), G1, 28-days administration
[8] = 400 mg/m^2 bid (N = 3), G1, 28-days administration
[9] = 400 mg/m^2 bid (N = 3), G2, 28-days administration
[10] = 800 mg/m^2 bid (N = 6), G1, 28-days administration
[11] = 800 mg/m^2 bid (N = 6), G2, 28-days administration
[12] = 800 mg/m^2 bid (N = 6), G3, 28-days administration
[13] = 1,200 mg/m^2 bid (N = 3), G1, 28-days administration
[14] = 1,200 mg/m^2 bid (N = 3), G2, 28-days administration
[15] = Total, all dose levels (N = 15), 28-days administration

## Cc1[nH]c(/C=C2\C(=O)Nc3ccccc32)c(C)c1CCC(=O)O [TSU-68, (Z)-3-[2,4-dimethyl-5-(2-oxo-1,2-dihydro-indol-3-ylidenemethyl)-1H-pyrrol-3-yl]-propionic acid]
[1]; [7]
  Alanine aminotransferase increased, number of patients: 1
  Alkaline phosphatase increased, number of patients: 1
  Diarrhea, number of patients: 3
  Face edema, number of patients: 1
  Fatigue, number of patients: 1
  Nausea, number of patients: 1
  Upper abdominal pain, number of patients: 1
  Urine discoloration, number of patients: 3
[1]; 200 mg/m^2 bid (N = 3), G2, 28-days administration
  Chest pain, number of patients: 1
[1]; [8]
  Alkaline phosphatase increased, number of patients: 1
  Chest pain, number of patients: 1
  Diarrhea, number of patients: 1
  Face edema, number of patients: 1
  Fatigue, number of patients: 1
  Feces discolored, number of patients: 1
  Urine discoloration, number of patients: 3
[1]; [9]
  Albumin decreased, number of patients: 1
  Upper abdominal pain, number of patients: 1
[1]; [10]
  Abdominal pain, number of patients: 2
  Alanine aminotransferase increased, number of patients: 2
  Albumin decreased, number of patients: 4
  Alkaline phosphatase increased, number of patients: 3
  Anorexia, number of patients: 3
  Diarrhea, number of patients: 2
  Face edema, number of patients: 1
  Fatigue, number of patients: 3
  Feces discolored, number of patients: 6
  Nausea, number of patients: 2
  Total protein decreased, number of patients: 3
  Urine discoloration, number of patients: 6
  Vomiting, number of patients: 2
[1]; [11]
  Abdominal pain, number of patients: 1
  Anorexia, number of patients: 1
  Diarrhea, number of patients: 2
  Fatigue, number of patients: 1
[1]; [12]
  Anemia, number of patients: 1
  Arrhythmia, number of patients: 1
  Thrombocytopenia, number of patients: 1
[1]; [13]
  Abdominal pain, number of patients: 1
  Alkaline phosphatase increased, number of patients: 1
  Anorexia, number of patients: 2
  Chest pain, number of patients: 1
  Diarrhea, number of patients: 1
  Face edema, number of patients: 2
  Fatigue, number of patients: 2
  Feces discolored, number of patients: 3
  Upper abdominal pain, number of patients: 2
  Urine discoloration, number of patients: 3
[1]; [14]
  Abdominal pain, number of patients: 1
  Albumin decreased, number of patients: 1
  Anorexia, number of patients: 1
  Diarrhea, number of patients: 1
  Fatigue, number of patients: 1
  Nausea, number of patients: 1
  Vomiting, number of patients: 1
[1]; Total (N = 5), after 28 days
  Abdominal pain, number of patients: 1
  Abdominal pain, patients (%): (20) %
  Alanine aminotransferase increased, number of patients: 3
  Alkaline phosphatase increased, number of patients: 2
  Anorexia, number of patients: 1
  Anorexia, patients (%): (20) %
  Arrhythmia, number of patients: 1
  Arrhythmia, patients (%): (20) %
  Chest pain, number of patients: 2
  Diarrhea, number of patients: 3
  Face edema, number of patients: 3
  Fatigue, number of patients: 4
  Fatigue, patients (%): (80) %
  Feces discolored, number of patients: 4
  Feces discolored, patients (%): (80) %
  Nausea, number of patients: 1
  Nausea, patients (%): (20) %
  Urine discoloration, number of patients: 5
  Urine discoloration, patients (%): (100) %
  Vomiting, number of patients: 1
  Vomiting, patients (%): (20) %
[1]; [15]
  Abdominal pain, number of patients: 5
  Abdominal pain, patients (%): (33) %
  Alanine aminotransferase increased, number of patients: 3
  Alanine aminotransferase increased, patients (%): (20) %
  Albumin decreased, number of patients: 6
  Alkaline phosphatase increased, number of patients: 6
  Anemia, number of patients: 1
  Arrhythmia, number of patients: 1
  Chest pain, number of patients: 3
  Chest pain, patients (%): (20) %
  Face edema, number of patients: 5
  Face edema, patients (%): (33) %
  Fatigue, number of patients: 9
  Nausea, number of patients: 4
  Thrombocytopenia, number of patients: 1
  Total protein decreased, number of patients: 3
  Total protein decreased, patients (%): (20) %
  Upper abdominal pain, number of patients: 4
  Urine discoloration, number of patients: 15
  Urine discoloration, patients (%): (100) %
  Vomiting, number of patients: 3
  Vomiting, patients (%): (20) %
[1]; continuous oral bid between meals
  recommended dose for further studies: less than 800 mg/m^2 bid
[1]; oral bid between meals
  tolerable dose for continuing treatment: ≤ 800 mg/m^2 bid
[1]; oral, between meals, estimated
  acceptable dosage level in daily administration: 800 mg/m^2 bid
[2]; after the first dose, plasma
  time to reach Cmax: ~ 2.5 h
[2]; plasma, 200 mg/m2, AUC0–t, 200 mg/m^2, Day 1, 3 patients, plasma
  AUC(0-t): 45600 ± 21000 ng·h/mL
[2]; plasma, 200 mg/m2, AUC0–t, 200 mg/m^2, Day 8, 3 patients, plasma
  AUC(0-t): 20600 ± 6200 ng·h/mL
[2]; plasma, 200 mg/m2, AUC0–t, 200 mg/m^2, Day 29, 3 patients, plasma
  AUC(0-t): 21200 ± 9500 ng·h/mL
[2]; plasma, 200 mg/m2, Cmax, 200 mg/m^2, Day 1, 3 patients, plasma
  Cmax: 10600 ± 6040 ng/mL
[2]; plasma, 200 mg/m2, Cmax, 200 mg/m^2, Day 8, 3 patients, plasma
  Cmax: 6670 ± 3700 ng/mL
[2]; plasma, 200 mg/m2, Cmax, 200 mg/m^2, Day 29, 3 patients, plasma
  Cmax: 6350 ± 3780 ng/mL
[2]; plasma, 200 mg/m2, T1/2, 200 mg/m^2, Day 1, 3 patients, plasma
  half-life: 482 ± 229 min
[2]; plasma, 200 mg/m2, T1/2, 200 mg/m^2, Day 8, 3 patients, plasma
  half-life: 288 ± 128 min
[2]; plasma, 200 mg/m2, T1/2, 200 mg/m^2, Day 29, 3 patients, plasma
  half-life: 215 ± 103 min
[2]; plasma, 200 mg/m2, Tmax, 200 mg/m^2, Day 1, 3 patients, plasma
  Tmax: 2.3 ± 1.5 h
[2]; plasma, 200 mg/m2, Tmax, 200 mg/m^2, Day 8, 3 patients, plasma
  Tmax: 1.7 ± 0.3 h
[2]; plasma, 200 mg/m2, Tmax, 200 mg/m^2, Day 29, 3 patients, plasma
  Tmax: 1.7 ± 0.8 h
[2]; plasma, 400 mg/m2, AUC0–t, 400 mg/m^2, Day 1, 3 patients, plasma
  AUC(0-t): 58200 ± 16800 ng·h/mL
[2]; plasma, 400 mg/m2, AUC0–t, 400 mg/m^2, Day 8, 3 patients, plasma
  AUC(0-t): 25000 ± 9400 ng·h/mL
[2]; plasma, 400 mg/m2, AUC0–t, 400 mg/m^2, Day 29, 2 patients, plasma
  AUC(0-t): 22900 ng·h/mL
[2]; plasma, 400 mg/m2, Cmax, 400 mg/m^2, Day 1, 3 patients, plasma
  Cmax: 11700 ± 3810 ng/mL
[2]; plasma, 400 mg/m2, Cmax, 400 mg/m^2, Day 8, 3 patients, plasma
  Cmax: 7210 ± 1060 ng/mL
[2]; plasma, 400 mg/m2, Cmax, 400 mg/m^2, Day 29, 2 patients, plasma
  Cmax: 6350 ng/mL
[2]; plasma, 400 mg/m2, T1/2, 400 mg/m^2, Day 1, 3 patients, plasma
  half-life: 473 ± 242 min
[2]; plasma, 400 mg/m2, T1/2, 400 mg/m^2, Day 8, 3 patients, plasma
  half-life: 212 ± 25.8 min
[2]; plasma, 400 mg/m2, T1/2, 400 mg/m^2, Day 29, 2 patients, plasma
  half-life: 322 min
[2]; plasma, 400 mg/m2, Tmax, 400 mg/m^2, Day 1, 3 patients, plasma
  Tmax: 2.5 ± 1.3 h
[2]; plasma, 400 mg/m2, Tmax, 400 mg/m^2, Day 8, 3 patients, plasma
  Tmax: 1.8 ± 0.3 h
[2]; plasma, 400 mg/m2, Tmax, 400 mg/m^2, Day 29, 2 patients, plasma
  Tmax: 1 h
[2]; plasma, 800 mg/m2, AUC0–t, 800 mg/m^2, Day 1, 6 patients, plasma
  AUC(0-t): 83300 ± 32700 ng·h/mL
[2]; plasma, 800 mg/m2, AUC0–t, 800 mg/m^2, Day 8, 5 patients, plasma
  AUC(0-t): 44600 ± 17300 ng·h/mL
[2]; plasma, 800 mg/m2, AUC0–t, 800 mg/m^2, Day 29, 4 patients, plasma
  AUC(0-t): 30000 ± 16700 ng·h/mL
[2]; plasma, 800 mg/m2, Cmax, 800 mg/m^2, Day 1, 6 patients, plasma
  Cmax: 14600 ± 5650 ng/mL
[2]; plasma, 800 mg/m2, Cmax, 800 mg/m^2, Day 8, 5 patients, plasma
  Cmax: 10600 ± 1830 ng/mL
[2]; plasma, 800 mg/m2, Cmax, 800 mg/m^2, Day 29, 4 patients, plasma
  Cmax: 10700 ± 4690 ng/mL
[2]; plasma, 800 mg/m2, T1/2, 800 mg/m^2, Day 1, 6 patients, plasma
  half-life: 596 ± 361 min
[2]; plasma, 800 mg/m2, T1/2, 800 mg/m^2, Day 8, 5 patients, plasma
  half-life: 259 ± 163 min
[2]; plasma, 800 mg/m2, T1/2, 800 mg/m^2, Day 29, 4 patients, plasma
  half-life: 262 ± 243 min
[2]; plasma, 800 mg/m2, Tmax, 800 mg/m^2, Day 1, 6 patients, plasma
  Tmax: 2.8 ± 1.1 h
[2]; plasma, 800 mg/m2, Tmax, 800 mg/m^2, Day 8, 5 patients, plasma
  Tmax: 1.5 ± 0.4 h
[2]; plasma, 800 mg/m2, Tmax, 800 mg/m^2, Day 29, 4 patients, plasma
  Tmax: 2.1 ± 0.3 h
[2]; plasma, 1200 mg/m^2, Cmax, 1,200 mg/m^2, Day 1, 3 patients, plasma
  Cmax: 16000 ± 1910 ng/mL
[2]; plasma, 1200 mg/m^2, Cmax, 1,200 mg/m^2, Day 8, 3 patients, plasma
  Cmax: 8150 ± 4220 ng/mL
[2]; plasma, 1200 mg/m^2, Cmax, 1,200 mg/m^2, Day 29, 3 patients, plasma
  Cmax: 6710 ± 884 ng/mL
[2]; plasma, 1200 mg/m^2, T1/2, 1,200 mg/m^2, Day 1, 3 patients, plasma
  half-life: 500 ± 279 min
[2]; plasma, 1200 mg/m^2, T1/2, 1,200 mg/m^2, Day 8, 3 patients, plasma
  half-life: 167 ± 54 min
[2]; plasma, 1200 mg/m^2, T1/2, 1,200 mg/m^2, Day 29, 3 patients, plasma
  half-life: 290 ± 197 min
[2]; plasma, 1200 mg/m^2, Tmax, 1,200 mg/m^2, Day 1, 3 patients, plasma
  Tmax: 2.2 ± 0.8 h
[2]; plasma, 1200 mg/m^2, Tmax, 1,200 mg/m^2, Day 8, 3 patients, plasma
  Tmax: 1.8 ± 0.3 h
[2]; plasma, 1200 mg/m^2, Tmax, 1,200 mg/m^2, Day 29, 3 patients, plasma
  Tmax: 1.7 ± 0.3 h
[2]; steady-state exposure, 200 mg/m^2, IC50 from ref 16
  trough plasma level versus IC50 for VEGF and PDGF receptors cellular assay: above the IC50
[3]; 15 patients, 200-1,200 mg/m^2 bid
  partial or complete responses: No partial or complete responses were seen
[3]; non-small cell lung cancer 2, thymoma 1, peritoneal sarcoma 1
  patients with stable disease: Four
[4]; day 1, Caucasian patients
  AUC: 70 µg·h/mL
[4]; day 28, Caucasian patients
  AUC: 32 µg·h/mL
[5]
  induction of liver cytochrome P450, CYP1A1/2: causes induction of liver cytochrome P450, CYP1A1/2
[6]
  AUC on day 56 compared with day 28: similar
